To fix the notation:
B1: tRNA (parent)
chain: GUUCCGUUGGCGUAAUGGUAACGCGUCUCCCUCCUAAGGAGAAGACUGCGGGUUCGAGUCCCGUACGGAACG

Consider 167 variants from the RNAGym collection of RNA variant scans (doi:10.1126/science.aae0568).

This sample holds only a part of the variants without activity.

The variants in the series derive from B1. The series can be described thus: yeast fitness relative to wild type (ratio to wild type); higher = fitter; tRNA-Arg(CCU), competitive growth, 37 C, YPD. The gist of the method:
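Variants of the tRNA-Arg(CCU) gene were chemically synthesised with a 3% per-site mutation rate across 69 sites and placed at the native genomic locus in Saccharomyces cerevisiae. Six parallel replicates of the pooled strains were competed in YPD at 37°C for 24 hours, and gene amplicons from the start and end populations were read by 100-nucleotide paired-end sequencing. Darwinian fitness relative to wild type was derived from changes in genotype frequencies. Genotypes required ≥ 100 starting reads, and estimates < 0.5 were set to 0.5.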
Take G6A A36U: the yeast fitness amounted to 0.604.

Take G6A A20C C55A G68A: the yeast fitness was at most 0.5.

For G6A A37U G56A A65C, the yeast fitness was determined as 0.56.

As to G6A C11A A36C C61G C62A A69C, the yeast fitness was at most 0.5.

As for G6A A20C A65G, the yeast fitness was determined as 0.672.

On to G6A A20C A65U, for which the yeast fitness was determined as 0.699.

Take G6A A21U C33U: the yeast fitness stood at 0.525.

For the variant G6A A15U C27A A65C A69C, the yeast fitness was at most 0.5.

As for G6A A20C C49G G50C, the yeast fitness was at most 0.5.

For G6A A20C C27U, the yeast fitness amounted to 0.663.

In the case of G6A C24A G38A G39C G52A, the yeast fitness turned out to be 0.625.

Regarding G6A A40G A45U G56A, the yeast fitness was at most 0.5.

Turning to C5U U26C A70U, the yeast fitness amounted to 0.723.

C5U U64G: the yeast fitness is 0.853.

With C5U U64A, the yeast fitness was determined as 0.933.

For the variant C5U U64C, the yeast fitness came to 0.932.

As for G6A A36U G56A C66U, the yeast fitness is at most 0.5.

For G6A C22G A37G U47A A70C, the yeast fitness is at most 0.5.

Turning to G6A A36U C66U G67A, the yeast fitness was at most 0.5.

With G6A A14U C66U, the yeast fitness was at most 0.5.

For the variant C5U U16C A20G A40G A43G G67C, the yeast fitness is at most 0.5.

For the variant G6A A20U C61U G67A G68U, the yeast fitness is at most 0.5.

C5U U28A C62G: the yeast fitness is at most 0.5.

Take G6A A15U A20U G38C: the yeast fitness was at most 0.5.

As to C5U U28G A45C, the yeast fitness worked out at 0.592.

With G6A A45G A65U, the yeast fitness was 0.771.

Take C5U U32C A45C: the yeast fitness came out at 0.733.

With G6A C11U C24U, the yeast fitness is at most 0.5.

As to G6A A21C C62U, the yeast fitness is at most 0.5.

Consider G6A A40G G44A, for which the yeast fitness turned out to be 0.614.

Regarding C5U U26A C33G C46U C55G C66A, the yeast fitness was found to be 0.539.

As for C5U U16C A40G A43G G67C, the yeast fitness is at most 0.5.

With G6A A15U G23A C33A U54A, the yeast fitness was at most 0.5.

Regarding C5U U19G G67A, the yeast fitness worked out at 0.649.

With G6A A14C A37U A57C G67U, the yeast fitness is at most 0.5.

On to C5U U19G G23A C46A, for which the yeast fitness was at most 0.5.

G6A A42G U64C: the yeast fitness came to 0.629.

G6A A57U A65C A70C: the yeast fitness was 0.534.

For C5U U19C C22U, the yeast fitness amounted to 0.721.

Consider G6A C11U G68C, for which the yeast fitness stood at 0.54.

As to G6A A20G A36G C49G C62A C66U, the yeast fitness is at most 0.5.

Turning to G6A A21G C46A U54C, the yeast fitness was at most 0.5.

G6A A15G C46A A69U: the yeast fitness was at most 0.5.

C5U U26A G68C: the yeast fitness is 0.663.

With G6A A14U C55U C61A, the yeast fitness is at most 0.5.

Regarding G6A A36G A45C, the yeast fitness amounted to 0.751.

In the case of G6A C11U U13C C27G A69C, the yeast fitness stood at 0.541.

Regarding G6A A20C, the yeast fitness stood at 0.714.

G6A A20U: the yeast fitness is 0.851.

Turning to G6A A15G C30U A69U, the yeast fitness was at most 0.5.

Regarding G6A A15G U26A C30G C46U, the yeast fitness was 0.661.

G6A C22U A40C A69U: the yeast fitness was 0.63.

Take G6A C22U A40C: the yeast fitness was at most 0.5.

As to G6A C22G G44C A70C, the yeast fitness was at most 0.5.

Consider G6A A20G C46U, for which the yeast fitness worked out at 0.723.

As to G6A A15C C60A C62U, the yeast fitness is at most 0.5.

Take C5U U16C C29A: the yeast fitness turned out to be 0.522.

For the variant G6A C11A G17A U35G U59C, the yeast fitness is at most 0.5.

For the variant G6A A45G A70C, the yeast fitness stood at 0.856.

Take G6A C11G C33G A70U: the yeast fitness is at most 0.5.

For the variant G6A A42G G50C, the yeast fitness worked out at 0.62.

For G6A C11A C27G U35A A43U U54C A65G, the yeast fitness is at most 0.5.

Turning to G6A A21G G58C U59C, the yeast fitness was found to be 0.661.

With G6A A21C A43U, the yeast fitness was 0.528.

With G6A C22G G52C G58C A65U, the yeast fitness was at most 0.5.

Consider G6A A21U A45U G48C A57C G67U, for which the yeast fitness is at most 0.5.

Consider C5U U47C A57U G67C, for which the yeast fitness is at most 0.5.

Take C5U U32G: the yeast fitness is 0.669.

As to C5U U32A, the yeast fitness turned out to be 0.789.

Take G6A A21C U47A A70G: the yeast fitness was at most 0.5.

For the variant G6A C22U C61U A70G, the yeast fitness is at most 0.5.

As to G6A A40U A43C, the yeast fitness turned out to be 0.766.

Regarding C5U U26C G50C G51C G56C G67A, the yeast fitness was at most 0.5.

With G6A A14U C61A, the yeast fitness is at most 0.5.

Consider G6A A43U U53C A57C A65U, for which the yeast fitness is at most 0.5.

For C5U U16G G51C A57C, the yeast fitness is at most 0.5.

G6A A37U C55G C66U: the yeast fitness was at most 0.5.

For the variant G6A C11A U54G, the yeast fitness came to 0.563.

As to G6A A20U C49U, the yeast fitness is 0.542.

Regarding G6A A40G A42G, the yeast fitness was found to be 0.554.

As for G6A A45U A57C, the yeast fitness is at most 0.5.

As to G6A A37G G68A A69G, the yeast fitness came to 0.545.

Turning to C5U U28A G41A A70U, the yeast fitness is at most 0.5.

For C5U U19C A21U C31U A42G A43U A65C, the yeast fitness is at most 0.5.

Regarding C5U U47C A57C, the yeast fitness was at most 0.5.

With G6A A14U C29A C49A, the yeast fitness is at most 0.5.

Turning to C5U U26A C55G, the yeast fitness was at most 0.5.

Regarding G6A A15C A20U G68A, the yeast fitness is at most 0.5.

Take C5U U16G A57G C62G C66U: the yeast fitness was at most 0.5.

Consider C5U U28A G41A, for which the yeast fitness was determined as 0.534.

With G6A A15G C29U, the yeast fitness stood at 0.607.

For G6A A15G C29A, the yeast fitness was at most 0.5.

Turning to C5U U32G C33G C55U, the yeast fitness was found to be 0.621.

Turning to G6A A20U C62G C66G, the yeast fitness was at most 0.5.

As to G6A A20U A21G C61U, the yeast fitness is at most 0.5.

Consider C5U U35C A45U C61G, for which the yeast fitness is at most 0.5.

Turning to G6A A36G G48A, the yeast fitness was found to be 0.59.

For G6A C22G A42C C62U, the yeast fitness is at most 0.5.

G6A A37C A65C A70C: the yeast fitness was at most 0.5.

On to G6A C22G C31U, for which the yeast fitness amounted to 0.771.

As to G6A A57C G58A, the yeast fitness was at most 0.5.

For the variant G6A A20G C31G C46U, the yeast fitness was found to be 0.58.

In the case of G6A A14U A21U G25C C60U C61A C62G, the yeast fitness is at most 0.5.

G6A C22U C29G A42G: the yeast fitness is at most 0.5.

Regarding C5U U47G, the yeast fitness was 0.615.

On to C5U U53A, for which the yeast fitness was determined as 0.604.

For the variant C5U U53C, the yeast fitness was determined as 0.747.

As for C5U U32C C49U A57C, the yeast fitness was at most 0.5.

For the variant G6A A36U C61G, the yeast fitness is 0.646.

In the case of G6A A14C A37U U54A, the yeast fitness was at most 0.5.

In the case of G6A C11A A14C U19C U32A U35C A42C, the yeast fitness was at most 0.5.

As to G6A A14G G48C, the yeast fitness is at most 0.5.

Turning to C5U U26A C66U, the yeast fitness was 0.792.

Regarding G6A C11G C24U, the yeast fitness was at most 0.5.

As for G6A A45C A70U, the yeast fitness is at most 0.5.

In the case of G6A A15C C29A C66U, the yeast fitness is at most 0.5.

As to G6A A20U A42G, the yeast fitness was at most 0.5.

As to G6A C11A C66A, the yeast fitness is at most 0.5.

As to G6A A20U C27U A57U, the yeast fitness was at most 0.5.

Consider C5U U16C A69C, for which the yeast fitness was found to be 0.671.

G6A C22U C49A: the yeast fitness was at most 0.5.

With C5U U19A, the yeast fitness amounted to 0.906.

C5U U19G: the yeast fitness is 1.

With G6A C22U A42C G52A G56C, the yeast fitness was at most 0.5.

For the variant G6A A20C A45U C46U A57C, the yeast fitness was determined as 0.501.

G6A A40G G41A A42G: the yeast fitness was at most 0.5.

For the variant G6A C11A G52U, the yeast fitness is at most 0.5.

With G6A A42C G48A C62U, the yeast fitness was determined as 0.698.

Turning to G6A C11G A21G C24A G52A C60A A69G, the yeast fitness was at most 0.5.

On to G6A C22A C31U G68C, for which the yeast fitness worked out at 0.709.

Consider G6A A15G U19C C22A, for which the yeast fitness is at most 0.5.

Consider C5U U28C C33G G38A U64G, for which the yeast fitness was at most 0.5.

In the case of G6A A15C C27G G44C C49A U64A, the yeast fitness worked out at 0.538.

Consider C5U U28A U35C U59A, for which the yeast fitness is at most 0.5.

As for C5U U16G G58C, the yeast fitness stood at 0.576.

Consider G6A A20G A36G C49G C61A, for which the yeast fitness is at most 0.5.

Consider G6A A14U G23A C29G C46A C55G G68A A70C, for which the yeast fitness was at most 0.5.

Consider C5U U19G C46A C55G, for which the yeast fitness is at most 0.5.

As to G6A A37G G51C C61U, the yeast fitness turned out to be 0.528.

Regarding G6A C22U A42C, the yeast fitness came out at 0.605.

For the variant G6A C11G C34G A42G C62U, the yeast fitness was 0.609.

Turning to G6A A21U C33U A57U U59C, the yeast fitness was at most 0.5.

As for G6A A43G U59C, the yeast fitness turned out to be 0.595.

Take G6A A40U A69C: the yeast fitness is 0.581.

As for C5U U26A C60G A70G, the yeast fitness is at most 0.5.

G6A C11U U13C A43G G52A G67A: the yeast fitness is at most 0.5.

For the variant G6A A43G A69U, the yeast fitness amounted to 0.716.

For the variant G6A A15C G51A A57U G68A, the yeast fitness is at most 0.5.

G6A A21C C33G A45C G50C: the yeast fitness came to 0.515.

On to G6A C11U, for which the yeast fitness is 0.801.

Turning to G6A C11A, the yeast fitness was 0.639.

In the case of G6A A14C A20G A42U G56A G63C, the yeast fitness was at most 0.5.

In the case of G6A A20U U26G C62U, the yeast fitness is at most 0.5.

In the case of G6A C22G C62G, the yeast fitness is at most 0.5.

For G6A A15C C33G A36C, the yeast fitness is at most 0.5.

As for G6A A15G C22A G25A C33U G52C G56C, the yeast fitness was at most 0.5.

On to G6A A15G U54C, for which the yeast fitness was at most 0.5.

Regarding G6A A14C C24U, the yeast fitness turned out to be 0.597.

As to G6A A42U G58A, the yeast fitness was 0.634.

G6A C22U C27G A36G A43G: the yeast fitness was at most 0.5.

Consider G6A A21C C34U C49U C55G C62U, for which the yeast fitness is at most 0.5.

As for G6A C22G U54G A69U, the yeast fitness is at most 0.5.

Take G6A C11U C34G G58A: the yeast fitness was 0.724.

With C5U U32C A37C C60U G67A, the yeast fitness is 0.572.

For the variant G6A A70U, the yeast fitness amounted to 0.958.

On to G6A A70G, for which the yeast fitness stood at 0.928.

For G6A A70C, the yeast fitness came out at 0.863.
